In ChEMBL document CHEMBL3045952, “Design, synthesis, and fungicidal activity of novel analogues of pyrrolnitrin” (J Agric Food Chem, 2009):

What was measured:
Format in all cases: functional
Settings in all cases: read-out: GI
[1] = tested on: Alternaria solani; test: Fungicidal activity against Alternaria solani assessed as mycelium growth inhibition at 50 ug/mL by mycelium growth rate method
How it was run: (§1)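 In vitro mycelium growth rate method, with fenpiclonil as control. Compounds were tested at 50, 20 and 10 μg mL-1. Mycelial diameters were measured once the mycelia had grown completely. Inhibition (%) = (D1 − D2)/D1 × 100, where D1 is the mean mycelial diameter in the blank and D2 is the mean diameter with compound.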

[2] = tested on: Fusarium graminearum; test: Fungicidal activity against Fusarium graminearum assessed as mycelium growth inhibition at 50 ug/mL by mycelium growth rate method; how it was run: as §1
[3] = tested on: Botryosphaeria berengeriana; test: Fungicidal activity against Botryosphaeria berengeriana assessed as mycelium growth inhibition at 10 ug/mL by mycelium growth rate method; how it was run: as §1
[4] = tested on: Fusarium oxysporum; test: Fungicidal activity against Fusarium oxysporum assessed as mycelium growth inhibition at 50 ug/mL by mycelium growth rate method; how it was run: as §1
[5] = tested on: Fusarium graminearum; test: Fungicidal activity against Fusarium graminearum assessed as mycelium growth inhibition at 10 ug/mL by mycelium growth rate method; how it was run: as §1
[6] = tested on: Botryosphaeria berengeriana; test: Fungicidal activity against Botryosphaeria berengeriana assessed as mycelium growth inhibition at 20 ug/mL by mycelium growth rate method; how it was run: as §1
[7] = tested on: Fusarium oxysporum; test: Fungicidal activity against Fusarium oxysporum assessed as mycelium growth inhibition at 10 ug/mL by mycelium growth rate method; how it was run: as §1
[8] = tested on: Mycosphaerella arachidis; test: Fungicidal activity against Mycosphaerella arachidis assessed as mycelium growth inhibition at 10 ug/mL by mycelium growth rate method; how it was run: as §1
[9] = tested on: Alternaria solani; test: Fungicidal activity against Alternaria solani assessed as mycelium growth inhibition at 10 ug/mL by mycelium growth rate method; how it was run: as §1
[10] = tested on: Fusarium graminearum; test: Fungicidal activity against Fusarium graminearum assessed as mycelium growth inhibition at 20 ug/mL by mycelium growth rate method; how it was run: as §1
[11] = tested on: Mycosphaerella arachidis; test: Fungicidal activity against Mycosphaerella arachidis assessed as mycelium growth inhibition at 50 ug/mL by mycelium growth rate method; how it was run: as §1
[12] = tested on: Mycosphaerella arachidis; test: Fungicidal activity against Mycosphaerella arachidis assessed as mycelium growth inhibition at 20 ug/mL by mycelium growth rate method; how it was run: as §1
[13] = tested on: Fusarium oxysporum; test: Fungicidal activity against Fusarium oxysporum assessed as mycelium growth inhibition at 20 ug/mL by mycelium growth rate method; how it was run: as §1
[14] = tested on: Alternaria solani; test: Fungicidal activity against Alternaria solani assessed as mycelium growth inhibition at 20 ug/mL by mycelium growth rate method; how it was run: as §1
[15] = tested on: Botryosphaeria berengeriana; test: Fungicidal activity against Botryosphaeria berengeriana assessed as mycelium growth inhibition at 50 ug/mL by mycelium growth rate method; how it was run: as §1

Row | Structure (SMILES) | inhibition of growth at 50 µg/mL [1] [%] | inhibition of growth at 50 µg/mL [2] [%] | inhibition of growth at 10 µg/mL [3] [%] | inhibition of growth at 50 µg/mL [4] [%] | inhibition of growth at 10 µg/mL [5] [%] | inhibition of growth at 20 µg/mL [6] [%] | inhibition of growth at 10 µg/mL [7] [%] | inhibition of growth at 10 µg/mL [8] [%] | inhibition of growth at 10 µg/mL [9] [%] | inhibition of growth at 20 µg/mL [10] [%] | inhibition of growth at 50 µg/mL [11] [%] | inhibition of growth at 20 µg/mL [12] [%] | inhibition of growth at 20 µg/mL [13] [%] | inhibition of growth at 20 µg/mL [14] [%] | inhibition of growth at 50 µg/mL [15] [%]
1 | O=[N+]([O-])c1cc(F)c(Cl)cc1-c1ccsc1 | 60 | 47 | 64 | 87 | 0 | 74 | 18 | 0 | 0 | 30 | 25 | 18 | 43 | 35 | 80
2 | O=[N+]([O-])c1ccccc1-c1ccsc1[N+](=O)[O-] | 25 | 23 | 0 | 22 | 6 | 25 | 0 | 8 | 9 | 14 | 25 | 16 | 13 | 16 | 30
3 | O=[N+]([O-])c1ccccc1-c1ccsc1 | 75 | 65 | 20 | 68 | 13 | 68 | 12 | 0 | 0 | 43 | 18 | 0 | 31 | 30 | 88
4 | O=[N+]([O-])c1cc(Cl)cc(Cl)c1-c1ccsc1 | 60 | 39 | 42 | 87 | 8 | 72 | 56 | 0 | 20 | 26 | 25 | 18 | 81 | 55 | 82
5 | O=[N+]([O-])c1cc(Cl)ccc1-c1ccsc1[N+](=O)[O-] | 9 | 0 | 0 | 17 | 0 | 10 | 0 | 0 | 0 | 0 | 0 | 0 | 0 | 0 | 25
6 | O=[N+]([O-])c1cc(-c2ccc(F)cc2[N+](=O)[O-])cs1 | 41 | 12 | 4 | 25 | 0 | 10 | 7 | 11 | 6 | 0 | 44 | 27 | 17 | 25 | 46
7 | O=[N+]([O-])c1cc(F)ccc1-c1ccsc1 | 55 | 39 | 0 | 75 | 8 | 20 | 0 | 0 | 10 | 30 | 0 | 0 | 50 | 35 | 80
